Source: ChEMBL document CHEMBL4261611, “Identification of steroidal derivatives inhibiting the transformations of allopregnanolone and estradiol by 17β-hydroxysteroid dehydrogenase type 10” (Bioorg Med Chem Lett, 2018)
Calls of active or inactive are those of the source. The rule behind the calls is not given here.

Tests used:
[1] = biological target: T1, 3-hydroxyacyl-CoA dehydrogenase type-2 (Mus musculus) (UniProt O08756); assay: Inhibition of recombinant mouse full-length 17beta-HSD10 (2 to 261 residues) assessed as reduction in transformation of [14C]-E2 to E1 at 100 uM after 48 hrs in presence of 1 mM NAD+ cofactor by liquid scintillation counting method
T1 sequence (whole entry): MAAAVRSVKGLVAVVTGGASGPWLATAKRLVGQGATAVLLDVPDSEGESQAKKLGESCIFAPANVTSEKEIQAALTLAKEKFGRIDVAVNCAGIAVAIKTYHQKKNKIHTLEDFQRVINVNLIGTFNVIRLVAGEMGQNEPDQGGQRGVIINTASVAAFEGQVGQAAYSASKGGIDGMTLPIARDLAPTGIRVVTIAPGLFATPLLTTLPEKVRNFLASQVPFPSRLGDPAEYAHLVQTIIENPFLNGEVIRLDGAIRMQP

[2] = Octanol/water partition co-efficient, log P of the compound; assay type: physicochemical
Summary of the method: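 Octanol/water partition coefficient calculated in silico, not measured.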

[3] = biological target: T1, 3-hydroxyacyl-CoA dehydrogenase type-2 (Mus musculus); assay: Inhibition of recombinant mouse full-length 17beta-HSD10 (2 to 261 residues) assessed as reduction in transformation of [3H]-ALLOP to 5alpha-DHP at 100 uM after 48 hrs in presence of 1 mM NAD+ cofactor by liquid scintillation counting method relative to control
Summary of the method: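 Screen at 100 μM inhibitor, 48 h, with 400 ng/mL purified enzyme, 1 mM NAD⁺ and 1 μM [³H]-ALLOP/ALLOP (1:99). ALLOP-to-5α-DHP conversion was expressed as % inhibition versus the no-inhibitor transformation. Results are mean ± SEM.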

[4] = biological target: T2, 3-hydroxyacyl-CoA dehydrogenase type-2 (Mus musculus, UniProt O08756); assay: Inhibition of recombinant mouse full-length 17beta-HSD10 (2 to 261 residues) assessed as reduction in transformation of [14C]-E2 to E1 after 48 hrs in presence of 1 mM NAD+ cofactor by liquid scintillation counting method
T2 sequence (O08756 whole entry): T1 sequence (whole entry)
Summary of the method: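 Purified 17β-HSD10 at 400 ng/mL with 1 mM NAD⁺ and substrate [¹⁴C]-E2/E2 (1:9) at 1 μM total, incubated 48 h. E2-to-E1 oxidation was followed with radiolabel. Percent inhibition over a dose range was used for dose-response curves and IC50 estimation. Results are mean ± SEM.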

[5] = biological target: T2, 3-hydroxyacyl-CoA dehydrogenase type-2; assay: Inhibition of recombinant mouse full-length 17beta-HSD10 (2 to 261 residues) assessed as reduction in transformation of [3H]-ALLOP to 5alpha-DHP after 48 hrs in presence of 1 mM NAD+ cofactor by liquid scintillation counting method
Summary of the method: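 Purified 17β-HSD10 (400 ng/mL), 1 mM NAD⁺, 1 μM [³H]-ALLOP/ALLOP (1:99), 48 h incubation. Oxidation to 5α-DHP was measured over a range of inhibitor concentrations to build inhibition curves and estimate IC50. Results are mean ± SEM.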

[6] = biological target: T1, 3-hydroxyacyl-CoA dehydrogenase type-2 (Mus musculus); assay: Inhibition of recombinant mouse full-length 17beta-HSD10 (2 to 261 residues) assessed as reduction in transformation of [14C]-E2 to E1 at 300 uM after 48 hrs in presence of 1 mM NAD+ cofactor by liquid scintillation counting method relative to control
Summary of the method: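 Single-concentration screen at 300 μM inhibitor. Purified 17β-HSD10 (400 ng/mL), 1 mM NAD⁺, 1 μM [¹⁴C]-E2/E2 (1:9), 48 h incubation. E2-to-E1 conversion was measured and inhibition expressed relative to uninhibited transformation. Results are mean ± SEM.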

[7] = Blood-brain transfer coefficient in mouse administered via perfusion; assay type: ADME, tissue-based; settings: in vivo, other
[8] = Effect on mouse brain penetration assessed as [14C]-sucrose uptake administered via perfusion; assay type: ADME, tissue-based; settings: in vivo
[9] = Solubility of the compound at 600 to 1000 uM; assay type: physicochemical

| Compound | inhibition [1] | logP [2] | inhibition [3] [%] | IC50 [4] [µM] | IC50 [5] [µM] | inhibition [6] [%] | Kin [7] [µL/s/g] | Activity [8] | solubility [9] |
| --- | --- | --- | --- | --- | --- | --- | --- | --- | --- |
| Cc1cc(C)cc(C(=O)N2CCN(C[C@@]3(O)CC[C@@]4(C)[C@@H](CC[C@@H]5[C@@H]4CC[C@]4(C)C(=O)CC[C@@H]54)C3)CC2)c1 | inactive | 4.86 | 1.5 |  |  |  |  |  |  |
| C[C@]12CC[C@@H]3c4ccc(O)cc4CC[C@H]3[C@@H]1CC[C@@H]2O [ESTRADIOL] |  |  |  | 155 | 770 |  |  |  |  |
| C[C@]12CC[C@](O)(CN3CCN(C(=O)c4ccc(-c5ccccc5)cc4)CC3)C[C@@H]1CC[C@@H]1[C@@H]2CC[C@]2(C)C(=O)CC[C@@H]12 | inactive | 5.3 | 19.3 |  |  | 29.4 |  |  |  |
| COc1cccc(CN2CCN(C[C@@]3(O)CC[C@@]4(C)[C@@H](CC[C@@H]5[C@@H]4CC[C@]4(C)[C@H](O)CC[C@@H]54)C3)CC2)c1 | inactive | 4.67 | 41.7 | 610 | 235 | 31.7 |  |  |  |
| COc1cccc(CN2CCN(C[C@@]3(O)CC[C@@]4(C)[C@@H](CC[C@@H]5[C@@H]4CC[C@]4(C)C(=O)C(C)(C)C[C@@H]54)C3)CC2)c1 | inactive | 5.57 | 11.1 |  |  | 24.6 |  |  |  |
| COc1cccc(CN2CCN(C[C@@]3(O)CC[C@@]4(C)[C@@H](CC[C@@H]5[C@@H]4CC[C@]4(C)[C@@H](O)CC[C@@H]54)C3)CC2)c1 | inactive | 4.67 | 0 |  |  | 13.7 |  |  |  |
| C[C@]12CC[C@](O)(CN3CCN(C(=S)NCc4cccc(C(F)(F)F)c4)CC3)C[C@@H]1CC[C@@H]1[C@@H]2CC[C@]2(C)C(=O)CC[C@@H]12 | inactive | 3.85 | 34.2 |  |  | 8.5 |  |  |  |
| COc1cc(CN2CCN(C[C@@]3(O)CC[C@@]4(C)[C@@H](CC[C@@H]5[C@@H]4CC[C@]4(C)C(=O)CC[C@@H]54)C3)CC2)ccc1C | inactive | 4.72 | 12.5 |  |  | 31 |  |  |  |
| CN(C)S(=O)(=O)c1ccc(NC(=S)N2CCN(C[C@@]3(O)CC[C@@]4(C)[C@@H](CC[C@@H]5[C@@H]4CC[C@]4(C)C(=O)CC[C@@H]54)C3)CC2)cc1 | inactive | 3.32 | 13.3 |  |  | 0.3 |  |  |  |
| C[C@]12CC[C@](O)(CN3CCN(C(=O)c4ccc(C(=O)c5ccccc5)cc4)CC3)C[C@@H]1CC[C@@H]1[C@@H]2CC[C@]2(C)C(=O)CC[C@@H]12 | inactive | 4.99 | 8 |  |  | 58.8 |  |  |  |
| COc1cccc(CN2CCN(C[C@@]3(O)CC[C@@]4(C)[C@@H](CC[C@@H]5[C@@H]4CC[C@]4(C)C(=O)CC[C@@H]54)C3)CC2)c1 | inactive | 4.43 | 14.7 | 710 | 985 | 30 | 13.8 to 32.7 | Non-Toxic |  |
| CC(=O)c1cccc(C(=O)N2CCN(C[C@@]3(O)CC[C@@]4(C)[C@@H](CC[C@@H]5[C@@H]4CC[C@]4(C)C(=O)CC[C@@H]54)C3)CC2)c1 | inactive | 3.85 | 5 |  |  |  |  |  |  |
| COc1cccc(CN2CCN(C[C@@]3(O)CC[C@@]4(C)[C@@H](CC[C@@H]5[C@@H]4CC[C@@]4(C)[C@H]5CC[C@]4(C)O)C3)CC2)c1 | inactive | 5.06 | 21.9 |  |  | 22.6 |  |  |  |
| CN1C(=O)CN=C(c2ccccc2)c2cc(Cl)ccc21 [DIAZEPAM] |  |  |  |  |  |  | 50 to 60 |  |  |
| CCN(C)S(=O)(=O)N1CCN(C[C@@]2(O)CC[C@@]3(C)[C@@H](CC[C@@H]4[C@@H]3CC[C@]3(C)C(=O)CC[C@@H]43)C2)CC1 | inactive | 2.97 | 0 |  |  | 10.2 |  |  |  |
| C#C[C@]1(O)CC[C@H]2[C@@H]3CC[C@H]4C[C@@](O)(CN5CCN(Cc6cccc(OC)c6)CC5)CC[C@]4(C)[C@H]3CC[C@@]21C | inactive | 4.93 | 20 |  |  | 44.5 |  |  |  |
| COc1cccc(CN2CCN(C[C@@]3(O)CC[C@@]4(C)[C@@H](CC[C@@H]5[C@@H]4CC[C@@]4(C)[C@H]5CCC4(F)F)C3)CC2)c1 | inactive | 5.57 | 38.6 |  |  | 13.3 |  |  | Insoluble |
| C[C@]12CC[C@](O)(CN3CCN(Cc4cnc5ccccc5c4)CC3)C[C@@H]1CC[C@@H]1[C@@H]2CC[C@]2(C)C(=O)CC[C@@H]12 | inactive | 4.58 | 15.2 |  |  | 36.1 |  |  |  |
